An excerpt weighted towards active compounds, which were near 1.5% of everything screened.
HNF4A DNA FP = change in binding of human HNF4 alpha to DNA; HNF4a-FITC DNA binding, fluorescence polarization, 1 h; activity change, % at 10 µM; 0.3% of 360,000 active; AID 1224865; in the data active = activity change above about 30%, passing the limit was not always enough
TPT1 inhibitor = C. albicans TPT1 enzyme inhibition; recombinant caTPT1, FP RNA substrate dephosphorylation; inhibition, % at 5 µM; 0.81% of 300,000 active;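 active = inhibition above the mean of all tested compounds plus 3 SD, set per screening campaign, cut at about 24% in these data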;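 also: plate controls were DMSO alone for no effect and ferristatin control at 100 nM for full effect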
Rpn11 block = blocks the human proteasome subunit Rpn11. O00487. human 26S proteasome, Ub4-pepOG fluorescence polarization; 20S core pre-blocked with epoxomicin. inhibition, % at 20 µM. 0.59% of 360,000 active. AID 588493;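 active = inhibition at 20 µM, scaled to each plate's controls, above about 33%, limit read from the data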
Target sequence (O00487 whole entry, looked up): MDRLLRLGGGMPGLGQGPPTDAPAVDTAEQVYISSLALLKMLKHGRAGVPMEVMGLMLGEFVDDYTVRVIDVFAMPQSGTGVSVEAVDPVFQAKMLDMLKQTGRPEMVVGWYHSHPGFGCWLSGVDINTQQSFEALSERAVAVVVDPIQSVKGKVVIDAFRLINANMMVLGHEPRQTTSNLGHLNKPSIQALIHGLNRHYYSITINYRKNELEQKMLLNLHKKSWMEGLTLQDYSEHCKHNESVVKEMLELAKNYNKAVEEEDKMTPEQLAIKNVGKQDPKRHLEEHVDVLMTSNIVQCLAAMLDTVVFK
CSN deneddyl inh = CSN deneddylation inhibition. 0.38% of 360,000 active. Q92905. Purified CSN, SCF-Nedd8-OG deneddylation, fluorescence polarization. inhibition, % at 12.5 µM;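 active = pattern-corrected inhibition above about 35%, with an unprinted fluorescence ratio check between 0.5 and 1.5, limit read from the data, passing the limit was not always enough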;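 also: 0% = enzyme with substrate and 100% = substrate without enzyme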
Target sequence (Q92905 whole entry, looked up, one chain of several): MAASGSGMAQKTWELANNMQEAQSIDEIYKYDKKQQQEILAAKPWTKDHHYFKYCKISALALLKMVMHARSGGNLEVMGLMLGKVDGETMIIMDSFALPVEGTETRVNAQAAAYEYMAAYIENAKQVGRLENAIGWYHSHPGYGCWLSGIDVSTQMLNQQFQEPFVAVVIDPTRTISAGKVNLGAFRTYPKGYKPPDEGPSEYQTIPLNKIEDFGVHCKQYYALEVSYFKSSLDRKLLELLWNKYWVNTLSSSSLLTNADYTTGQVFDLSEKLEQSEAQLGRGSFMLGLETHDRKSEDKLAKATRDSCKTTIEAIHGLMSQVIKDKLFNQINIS
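Test system: purified human Csn5 enzyme expressed in HEK293T cells. Amount: 0.24 nM enzyme. Reagent: SCFSkp2-Nedd8OG substrate at 10 nM final. Schedule: 90 min incubation of compound, enzyme and substrate at room temperature. Detection: fluorescence polarization. Read-out: % inhibition of substrate cleavage by Csn5.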
Rpn11 confirm = confirmation of human proteasome Rpn11 inhibitors; shares compounds with Rpn11 block; purified human 26S proteasome, Ub4-pepOG fluorescence polarization; proteasome pretreated with epoxomicin; inhibition, % at 20 µM; 29% of 1,900 active; AID 602318
MMP-2 inh = counter-screen for RPN11 inhibitors: inhibition of human MMP-2; shares compounds with Rpn11 block; recombinant MMP-2, FRET peptide cleavage fluorescence; inhibition, % at 20 µM; 4% of 1,900 active;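 also: human MMP-2 activated beforehand with APMA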
Thrombin FP = blocks bovine thrombin, flagging nonselective RPN11 hits; shares compounds with Rpn11 block; AID 602333; bovine thrombin cleavage of Ub4-pepOG, fluorescence polarization; inhibition, % at 20 µM; 13% of 1,900 active;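 active = mean inhibition at least 40% at 20 µM, or signal 3 deviations below plate average, so some actives read negative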;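 also: plate controls were thrombin with DMSO for no effect and buffer wells lacking thrombin for full effect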
* marks the source's active call; other numbers are inactive results. Rule as the data show it, unless noted: active = inhibition above about 40%; inactive = the rest.

Results for O=C(/C(=C(\[O-])c1ccccc1)[n+]1ccc2ccccc2c1)c1ccccc1 ?
HNF4A DNA FP: 23; TPT1 inhibitor: 23; Rpn11 block: 43*; CSN deneddyl inh: 7; Rpn11 confirm: -34; MMP-2 inh: -47; Thrombin FP: -38

How did CCOC(=O)C1=NOC2(C1)C(=O)Nc1ccc(OC)cc12 (centres undefined) do in these assays?
HNF4A DNA FP: 1; CSN deneddyl inh: -4

What do the screens show for `Cn1c(=O)n(C)c2cc(N3CCOCC3)c(NC(=O)c3cccc(Cl)c3)cc21`?
HNF4A DNA FP: 0; TPT1 inhibitor: -1; Rpn11 block: -5; CSN deneddyl inh: 9

What do the screens show for `CCS(=O)(=O)C1=NN2C(=N)/C(=C\c3ccc(OC(=O)c4ccco4)c(Br)c3)C(=O)N=C2S1`?
TPT1 inhibitor: 21

What do the screens show for `CCCCN=c1scc(-c2ccc3c(c2)NC(=O)CO3)n1N=C1CCCC1`?
HNF4A DNA FP: 10; TPT1 inhibitor: 10; Rpn11 block: 55*; CSN deneddyl inh: 0; Rpn11 confirm: 42*; MMP-2 inh: 16; Thrombin FP: 28

How did CCSc1nc2sc3c(c2c(=O)n1-c1ccccc1)CCN(C)C3 do in these assays?
HNF4A DNA FP: 10; TPT1 inhibitor: 8; Rpn11 block: 53*; CSN deneddyl inh: 6; Rpn11 confirm: 7; MMP-2 inh: -12; Thrombin FP: 14

Results for Cc1noc(C)c1COC(=O)c1csc2c1CCC(C)C2 (centres undefined) ?
HNF4A DNA FP: -3; Rpn11 block: 2; CSN deneddyl inh: -2

Results for CCc1ccc(/C=C2\SC(=S)N(CCC(=O)N3CCN(C)CC3)C2=O)cc1 ?
HNF4A DNA FP: 0; TPT1 inhibitor: 0; Rpn11 block: 51*; CSN deneddyl inh: 5; Rpn11 confirm: 70*; MMP-2 inh: -53; Thrombin FP: 54*

What do the screens show for `O=C(Cc1c(F)cccc1Cl)OCC(=O)c1ccc[nH]1`?
HNF4A DNA FP: 7; Rpn11 block: -2; CSN deneddyl inh: 3

What do the screens show for `CCOC(=O)C1=C(C)N=c2s/c(=C/c3ccccc3)c(=O)n2C1c1ccc(OC)c(OC)c1` (centres undefined)?
HNF4A DNA FP: -2; TPT1 inhibitor: 9; Rpn11 block: 8; CSN deneddyl inh: 0

What do the screens show for `CCC(C)(C(=O)Nc1ccc2c(c1)OCCO2)N(C(C)=O)c1ccc(C(N)=O)cc1` (centres undefined)?
HNF4A DNA FP: 3; TPT1 inhibitor: -1; Rpn11 block: 51*; CSN deneddyl inh: -1; Rpn11 confirm: 0; MMP-2 inh: -28; Thrombin FP: 2

Results for CCc1nc2oc3ccccc3c(=O)c2c(=O)n1-c1ccc(C)cc1 ?
HNF4A DNA FP: -13; TPT1 inhibitor: 19; Rpn11 block: 68*; CSN deneddyl inh: 5; Rpn11 confirm: 47*; MMP-2 inh: -18; Thrombin FP: 22

Results for CC(/C=C1\SC(=S)N(NC(=O)c2ccccc2C)C1=O)=C\c1ccccc1 ?
HNF4A DNA FP: -2; TPT1 inhibitor: 7; Rpn11 block: -34; CSN deneddyl inh: -1

What do the screens show for `CN(CCO)c1ccc(C=NNc2ccc([N+](=O)[O-])cc2S(=O)(=O)Nc2ccccc2C(=O)O)cc1`?
HNF4A DNA FP: 47*; Rpn11 block: 90*; CSN deneddyl inh: 24; Rpn11 confirm: 73*; MMP-2 inh: -15; Thrombin FP: 40

What do the screens show for `Cc1nc2ccc(NC(=O)c3ccc(Cl)c(S(=O)(=O)N(C)c4ccccc4)c3)cc2s1`?
HNF4A DNA FP: 4; TPT1 inhibitor: 0; Rpn11 block: 81*; CSN deneddyl inh: 5; Rpn11 confirm: 61*; MMP-2 inh: -15; Thrombin FP: 52*

How did Clc1cccc(-c2nc3ccc(Br)cn3c2Cc2ccccc2)c1 do in these assays?
HNF4A DNA FP: 21; Rpn11 block: 50*; CSN deneddyl inh: 8; Rpn11 confirm: 35; MMP-2 inh: 11; Thrombin FP: 8

What do the screens show for `CCOc1ccc(C2C(C(=O)c3ccc(C)o3)=C(O)C(=O)N2c2nc(C)c(C(=O)OC)s2)cc1` (centres undefined)?
HNF4A DNA FP: 19; TPT1 inhibitor: 20; Rpn11 block: 42*; CSN deneddyl inh: 21; Rpn11 confirm: -17; MMP-2 inh: -56; Thrombin FP: -7

Results for O=C(O)CCc1ccc(S(=O)(=O)Nc2cc(C(F)(F)F)ccc2N2CCCC2)cc1 ?
HNF4A DNA FP: -24; Rpn11 block: -12; CSN deneddyl inh: 16

Results for O=C(NCc1ccccc1)c1cc(C2COCCN2C(=O)C2CC2)on1 (centres undefined) ?
HNF4A DNA FP: 1; Rpn11 block: -2; CSN deneddyl inh: 5

What do the screens show for `COc1ccc(C2C(C#N)=C(N)Oc3cc(C)n(Cc4ccco4)c(=O)c32)cc1` (centres undefined)?
HNF4A DNA FP: -5; TPT1 inhibitor: 7; Rpn11 block: 46*; CSN deneddyl inh: 13; Rpn11 confirm: 23; MMP-2 inh: -23; Thrombin FP: 6

What do the screens show for `COc1ccc(OCC(=O)Nc2cc(-c3nn4c(C)nnc4s3)ccc2C)cc1`?
HNF4A DNA FP: 42*; TPT1 inhibitor: 1; Rpn11 block: 51*; CSN deneddyl inh: 11; Rpn11 confirm: 19; MMP-2 inh: -20; Thrombin FP: -4

What do the screens show for `COc1cc(-c2nc3cccc(C)n3c2NCC2CCCO2)ccc1O` (centres undefined)?
HNF4A DNA FP: 3; TPT1 inhibitor: -2; Rpn11 block: 42*; CSN deneddyl inh: -2; Rpn11 confirm: 1; MMP-2 inh: -30; Thrombin FP: active

Results for Cc1cc(C)c(-c2nc3ccccc3s2)[nH]1 ?
HNF4A DNA FP: 29; TPT1 inhibitor: 2; Rpn11 block: 60*; CSN deneddyl inh: 25; Rpn11 confirm: -6; MMP-2 inh: -6; Thrombin FP: 0

How did COc1ccc(C(CC(=O)O)NS(=O)(=O)c2ccc3c(c2)N(C(C)=O)CC(C)O3)cc1 (centres undefined) do in these assays?
HNF4A DNA FP: 7; TPT1 inhibitor: -1; Rpn11 block: -4; CSN deneddyl inh: 0

How did Cc1ccccc1NC(=S)NCc1cccs1 do in these assays?
HNF4A DNA FP: -25; TPT1 inhibitor: -3; Rpn11 block: 162*; CSN deneddyl inh: 0; Rpn11 confirm: 0; MMP-2 inh: -16; Thrombin FP: -4

Results for COc1ccc(NC(=O)C2CC(=O)N(c3ccccc3F)C2)cc1S(=O)(=O)N1CCCCC1 (centres undefined) ?
HNF4A DNA FP: -4; Rpn11 block: -2; CSN deneddyl inh: 2

How did COCCn1c(SCc2nc3scc(-c4ccc(Cl)cc4)c3c(=O)[nH]2)nnc1-c1cccc(C)c1 do in these assays?
HNF4A DNA FP: 15; TPT1 inhibitor: 1; Rpn11 block: 50*; CSN deneddyl inh: -1; Rpn11 confirm: 24; MMP-2 inh: -9; Thrombin FP: 4
